The source made the active and inactive calls.
Assays:
[1] = molecular target: T1, Cyclin-dependent kinase 9 (Homo sapiens, UniProt P50750); assay: Inhibition of CDK9 in human HL60 cells assessed as decrease in phosphorylation at Thr 186 residues up to 3 uM after 2 hrs by immunoblotting analysis; format: cell-based
HL-60 = assay: Induction of apoptosis in human HL60 cells assessed as decrease in MCL-1 level after 2 hrs by immunoblotting analysis; format: functional, cell-based
[2] = Half life in mouse at 10 mg/kg, po by LC-MS/MS analysis; format: ADME, organism-based; conditions: in vivo
[3] = AUC (0 to t) in mouse at 10 mg/kg, po by LC-MS/MS analysis; format: ADME, organism-based; conditions: in vivo
Method in brief: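 Non-compartmental PK. Male SD rats 190-210 g, mice and beagle dogs acclimatized one week, fasted 12 h with water, split into iv and po groups (mice 48, rats 6, dogs 6). iv 3/3/2 mg/kg (mice/rats/dogs); po 10/20/10 mg/kg; vehicle DMSO in 5% glucose water. Blood at 2 or 5 to 720 min; plasma protein-precipitated with methanol, caffeine internal standard, LC-MS/MS.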

[4] = molecular target: T1, Cyclin-dependent kinase 9; assay: Binding affinity to wild-type human full length CDK9 (M1 to F372 residues) expressed in bacterial expression system assessed as remaining unbound target protein level at 1000 nM by Kinomescan method relative to control
Method in brief: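 KINOMEscan competition binding panel run at 1 μM inhibitor; binding reported as percent of DMSO control (remaining target bound versus vehicle).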

[5] = molecular target: Serine/threonine-protein kinase MRCK gamma (Homo sapiens) (UniProt Q6DT37); assay: Binding affinity to wild-type human partial length DMPK2 (S46 to S408 residues) expressed in bacterial expression system assessed as remaining unbound target protein level at 1000 nM by Kinomescan method relative to control
[6] = molecular target: Ephrin type-A receptor 6 (Homo sapiens) (UniProt Q9UF33); assay: Binding affinity to wild-type human partial length EPHA6 (Y700 to E1046 residues) expressed in bacterial expression system assessed as remaining unbound target protein level at 1000 nM by Kinomescan method relative to control
[7] = molecular target: Mitogen-activated protein kinase 7 (Homo sapiens) (UniProt Q13164); assay: Binding affinity to wild-type human partial length ERK5 (M1 to A409 residues) expressed in bacterial expression system assessed as remaining unbound target protein level at 1000 nM by Kinomescan method relative to control
[8] = molecular target: Fibroblast growth factor receptor 4 (Homo sapiens) (UniProt P22455); assay: Binding affinity to wild-type human partial length FGFR4 (G402 to E713 residues) expressed in bacterial expression system assessed as remaining unbound target protein level at 1000 nM by Kinomescan method relative to control
[9] = system: eIF-2-alpha kinase GCN2 (Homo sapiens), Q9P2K8 [S808G]; assay: Binding affinity to wild-type human partial length GCN2 kinase domain 2 (R585 to T1018 residues) S808G mutant expressed in bacterial expression system assessed as remaining unbound target protein level at 1000 nM by Kinomescan method relative to control
[10] = molecular target: Glycogen synthase kinase-3 beta (Homo sapiens) (UniProt P49841); assay: Binding affinity to wild-type human full length GSK3B (M1 to T433 residues) expressed in mammalian expression system assessed as remaining unbound target protein level at 1000 nM by Kinomescan method relative to control
Method in brief: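 Single-point competition binding screen across a panel of 468 kinases and mutants, with the inhibitor at 1 μM. Binding is read out as percent of a DMSO control, and targets below 1 percent control were classed as strong binders.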

[11] = molecular target: Insulin receptor (Homo sapiens) (UniProt P06213); assay: Binding affinity to wild-type human partial length INSR (P997 to E1318 residues) expressed in mammalian expression system assessed as remaining unbound target protein level at 1000 nM by Kinomescan method relative to control
Method in brief: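 KINOMEscan binding panel of 468 kinases/mutants. Inhibitor was tested at a single concentration of 1 μM. Binding is reported as percent of control, defined relative to a DMSO control.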

[12] = molecular target: Serine/threonine-protein kinase Nek6 (Homo sapiens) (UniProt Q9HC98); assay: Binding affinity to wild-type human full length NEK6 (M8 to T313 residues) expressed in bacterial expression system assessed as remaining unbound target protein level at 1000 nM by Kinomescan method relative to control
Method in brief: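 KINOMEscan competition binding profile across a panel of 468 kinases and mutants, with the inhibitor tested at a single concentration of 1 μM. Binding is reported as percent of control, meaning signal relative to a DMSO control.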

[13] = molecular target: Serine/threonine-protein kinase PAK 3 (Homo sapiens) (UniProt O75914); assay: Binding affinity to wild-type human full length PAK3 (M1 to R544 residues) expressed in bacterial expression system assessed as remaining unbound target protein level at 1000 nM by Kinomescan method relative to control
Method in brief: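 Profiled in a KINOMEscan binding panel with the inhibitor at a single concentration of 1 μM. Binding to each kinase was read out as percent of control, relative to a DMSO control. Strong binders were defined as those with a percent control value below 1.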

[14] = molecular target: Protein kinase C eta type (Homo sapiens) (UniProt P24723); assay: Binding affinity to wild-type human partial length PRKCH (S324 to P683 residues) expressed in bacterial expression system assessed as remaining unbound target protein level at 1000 nM by Kinomescan method relative to control
[15] = molecular target: Serine/threonine-protein kinase SBK1 (Homo sapiens) (UniProt Q52WX2); assay: Binding affinity to wild-type human partial length SBK1 (P23 to P348 residues) expressed in mammalian expression system assessed as remaining unbound target protein level at 1000 nM by Kinomescan method relative to control
[16] = molecular target: Serine/threonine-protein kinase Sgk3 (Homo sapiens) (UniProt Q96BR1); assay: Binding affinity to wild-type human partial length SGK3 (M119 to L496 residues) expressed in mammalian expression system assessed as remaining unbound target protein level at 1000 nM by Kinomescan method relative to control
[17] = molecular target: Serine/threonine-protein kinase 35 (Homo sapiens) (UniProt Q8TDR2); assay: Binding affinity to wild-type human partial length STK35 (G182 to A534 residues) expressed in bacterial expression system assessed as remaining unbound target protein level at 1000 nM by Kinomescan method relative to control
[18] = molecular target: Serine/threonine-protein kinase TAO2 (Homo sapiens) (UniProt Q9UL54); assay: Binding affinity to wild-type human partial length TAOK2 (M1 to A320 residues) expressed in mammalian expression system assessed as remaining unbound target protein level at 1000 nM by Kinomescan method relative to control
[19] = molecular target: Vascular endothelial growth factor receptor 2 (Homo sapiens, UniProt P35968); assay: Binding affinity to wild-type human partial length VEGFR2 (R787 to P1253 residues) expressed in mammalian expression system assessed as remaining unbound target protein level at 1000 nM by Kinomescan method relative to control; conditions: read-out: Activity
Homo sapiens = species on record: Homo sapiens; assay: Selectivity ratio of IC50 for recombinant GST-tagged inactive state of human CDK11 to IC50 for recombinant full length His-tagged human CDK9/CyclinT1

T1 sequence (P50750 whole entry): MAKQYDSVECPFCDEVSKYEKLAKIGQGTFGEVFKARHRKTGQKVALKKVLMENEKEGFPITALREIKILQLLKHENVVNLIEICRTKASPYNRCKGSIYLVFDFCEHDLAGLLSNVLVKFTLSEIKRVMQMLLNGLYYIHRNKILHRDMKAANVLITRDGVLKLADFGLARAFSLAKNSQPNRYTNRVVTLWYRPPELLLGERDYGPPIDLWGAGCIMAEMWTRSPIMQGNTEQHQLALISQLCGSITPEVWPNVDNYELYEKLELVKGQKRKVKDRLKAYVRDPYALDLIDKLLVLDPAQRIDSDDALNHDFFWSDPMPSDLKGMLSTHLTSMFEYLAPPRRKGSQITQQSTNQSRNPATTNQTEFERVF
eIF-2-alpha kinase GCN2 (Homo sapiens), Q9P2K8 [S808G], sequence (Q9P2K8 whole entry S808G, the tested form may be a part): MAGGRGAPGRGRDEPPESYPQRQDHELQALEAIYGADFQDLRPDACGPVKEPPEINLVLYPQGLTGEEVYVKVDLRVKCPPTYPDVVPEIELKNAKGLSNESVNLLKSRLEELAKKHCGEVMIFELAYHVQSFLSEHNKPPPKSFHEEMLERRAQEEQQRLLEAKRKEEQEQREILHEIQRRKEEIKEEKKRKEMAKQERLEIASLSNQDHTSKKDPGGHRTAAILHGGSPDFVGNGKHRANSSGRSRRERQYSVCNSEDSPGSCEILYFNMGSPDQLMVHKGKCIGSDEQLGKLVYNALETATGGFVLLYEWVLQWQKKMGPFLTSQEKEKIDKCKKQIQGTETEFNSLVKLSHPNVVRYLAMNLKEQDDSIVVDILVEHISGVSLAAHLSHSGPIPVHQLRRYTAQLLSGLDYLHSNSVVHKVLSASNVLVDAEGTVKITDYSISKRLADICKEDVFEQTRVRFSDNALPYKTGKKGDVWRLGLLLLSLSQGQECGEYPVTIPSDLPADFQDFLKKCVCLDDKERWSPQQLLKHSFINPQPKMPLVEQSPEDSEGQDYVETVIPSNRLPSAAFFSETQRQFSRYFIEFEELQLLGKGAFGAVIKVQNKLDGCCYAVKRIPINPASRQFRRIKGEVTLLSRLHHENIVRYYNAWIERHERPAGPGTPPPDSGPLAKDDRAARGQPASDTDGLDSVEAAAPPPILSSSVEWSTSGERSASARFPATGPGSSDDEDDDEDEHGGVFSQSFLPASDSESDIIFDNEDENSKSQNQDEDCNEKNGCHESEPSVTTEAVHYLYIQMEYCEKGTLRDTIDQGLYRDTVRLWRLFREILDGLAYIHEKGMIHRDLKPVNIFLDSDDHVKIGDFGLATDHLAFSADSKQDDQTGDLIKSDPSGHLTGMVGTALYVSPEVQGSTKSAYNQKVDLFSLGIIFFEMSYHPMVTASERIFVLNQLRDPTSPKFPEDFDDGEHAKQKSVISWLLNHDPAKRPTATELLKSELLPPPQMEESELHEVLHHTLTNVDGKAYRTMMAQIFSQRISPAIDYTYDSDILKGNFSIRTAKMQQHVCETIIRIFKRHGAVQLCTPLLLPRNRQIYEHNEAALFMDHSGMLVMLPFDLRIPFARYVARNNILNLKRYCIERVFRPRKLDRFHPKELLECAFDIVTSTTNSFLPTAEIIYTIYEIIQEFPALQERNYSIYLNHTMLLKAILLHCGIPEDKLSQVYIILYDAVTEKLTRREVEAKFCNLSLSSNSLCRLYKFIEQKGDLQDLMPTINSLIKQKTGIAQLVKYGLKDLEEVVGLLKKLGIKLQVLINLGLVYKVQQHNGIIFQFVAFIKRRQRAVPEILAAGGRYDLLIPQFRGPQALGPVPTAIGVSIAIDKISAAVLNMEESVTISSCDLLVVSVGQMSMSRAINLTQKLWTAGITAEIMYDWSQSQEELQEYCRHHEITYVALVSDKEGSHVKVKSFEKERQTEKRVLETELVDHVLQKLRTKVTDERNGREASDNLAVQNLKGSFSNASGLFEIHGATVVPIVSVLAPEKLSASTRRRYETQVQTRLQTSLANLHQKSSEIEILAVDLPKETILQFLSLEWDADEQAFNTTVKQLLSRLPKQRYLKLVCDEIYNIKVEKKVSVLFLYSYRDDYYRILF
Serine/threonine-protein kinase SBK1 (Homo sapiens), sequence (Q52WX2 whole entry, the tested form may be a part): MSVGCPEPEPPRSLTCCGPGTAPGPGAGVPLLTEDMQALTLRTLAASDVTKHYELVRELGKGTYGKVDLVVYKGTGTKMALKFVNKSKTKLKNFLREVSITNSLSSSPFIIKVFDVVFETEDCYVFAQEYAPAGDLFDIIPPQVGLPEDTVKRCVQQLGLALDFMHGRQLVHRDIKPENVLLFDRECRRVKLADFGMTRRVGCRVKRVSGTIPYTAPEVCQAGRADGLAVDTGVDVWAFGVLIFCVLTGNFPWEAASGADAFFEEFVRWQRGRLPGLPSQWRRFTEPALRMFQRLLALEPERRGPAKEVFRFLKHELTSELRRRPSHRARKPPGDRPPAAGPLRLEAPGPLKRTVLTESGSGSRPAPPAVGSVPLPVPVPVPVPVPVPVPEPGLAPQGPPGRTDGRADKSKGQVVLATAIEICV
Vascular endothelial growth factor receptor 2, sequence (P35968 whole entry, the tested form may be a part): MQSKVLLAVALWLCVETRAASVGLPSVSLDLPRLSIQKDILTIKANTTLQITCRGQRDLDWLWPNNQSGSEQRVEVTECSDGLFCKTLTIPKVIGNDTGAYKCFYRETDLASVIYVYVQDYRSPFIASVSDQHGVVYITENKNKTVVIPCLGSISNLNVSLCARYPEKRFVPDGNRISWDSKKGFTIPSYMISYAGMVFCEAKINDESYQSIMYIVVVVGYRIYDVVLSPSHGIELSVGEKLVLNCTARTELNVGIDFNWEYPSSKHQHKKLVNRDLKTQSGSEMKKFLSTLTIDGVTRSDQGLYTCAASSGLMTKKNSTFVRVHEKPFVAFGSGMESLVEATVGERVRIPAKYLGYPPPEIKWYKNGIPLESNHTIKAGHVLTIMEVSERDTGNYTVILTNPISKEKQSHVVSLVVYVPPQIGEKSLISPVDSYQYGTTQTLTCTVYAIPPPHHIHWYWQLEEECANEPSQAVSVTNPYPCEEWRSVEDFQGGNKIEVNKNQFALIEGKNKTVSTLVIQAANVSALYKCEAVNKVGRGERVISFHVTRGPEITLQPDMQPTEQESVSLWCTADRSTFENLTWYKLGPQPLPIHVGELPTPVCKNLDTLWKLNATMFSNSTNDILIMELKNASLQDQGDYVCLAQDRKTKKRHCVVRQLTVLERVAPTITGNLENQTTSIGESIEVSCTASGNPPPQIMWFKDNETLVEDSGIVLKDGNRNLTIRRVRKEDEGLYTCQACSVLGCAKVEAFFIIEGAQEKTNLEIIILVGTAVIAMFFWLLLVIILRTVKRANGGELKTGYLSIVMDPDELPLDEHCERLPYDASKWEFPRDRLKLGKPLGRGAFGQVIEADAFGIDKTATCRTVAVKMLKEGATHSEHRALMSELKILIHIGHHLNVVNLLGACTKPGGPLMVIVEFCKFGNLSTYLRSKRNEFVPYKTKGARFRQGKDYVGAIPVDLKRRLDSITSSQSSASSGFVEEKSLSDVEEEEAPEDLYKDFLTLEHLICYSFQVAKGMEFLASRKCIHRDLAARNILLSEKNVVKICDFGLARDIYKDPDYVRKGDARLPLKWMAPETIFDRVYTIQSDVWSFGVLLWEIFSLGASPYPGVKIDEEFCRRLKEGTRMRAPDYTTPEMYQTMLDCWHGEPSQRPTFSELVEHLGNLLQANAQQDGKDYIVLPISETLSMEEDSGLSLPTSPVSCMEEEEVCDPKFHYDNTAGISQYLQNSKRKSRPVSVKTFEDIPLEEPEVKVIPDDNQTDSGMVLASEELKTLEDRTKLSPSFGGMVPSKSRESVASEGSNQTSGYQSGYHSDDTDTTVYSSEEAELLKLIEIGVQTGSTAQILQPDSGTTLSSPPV
Serine/threonine-protein kinase TAO2 (Homo sapiens), sequence (Q9UL54 whole entry, the tested form may be a part): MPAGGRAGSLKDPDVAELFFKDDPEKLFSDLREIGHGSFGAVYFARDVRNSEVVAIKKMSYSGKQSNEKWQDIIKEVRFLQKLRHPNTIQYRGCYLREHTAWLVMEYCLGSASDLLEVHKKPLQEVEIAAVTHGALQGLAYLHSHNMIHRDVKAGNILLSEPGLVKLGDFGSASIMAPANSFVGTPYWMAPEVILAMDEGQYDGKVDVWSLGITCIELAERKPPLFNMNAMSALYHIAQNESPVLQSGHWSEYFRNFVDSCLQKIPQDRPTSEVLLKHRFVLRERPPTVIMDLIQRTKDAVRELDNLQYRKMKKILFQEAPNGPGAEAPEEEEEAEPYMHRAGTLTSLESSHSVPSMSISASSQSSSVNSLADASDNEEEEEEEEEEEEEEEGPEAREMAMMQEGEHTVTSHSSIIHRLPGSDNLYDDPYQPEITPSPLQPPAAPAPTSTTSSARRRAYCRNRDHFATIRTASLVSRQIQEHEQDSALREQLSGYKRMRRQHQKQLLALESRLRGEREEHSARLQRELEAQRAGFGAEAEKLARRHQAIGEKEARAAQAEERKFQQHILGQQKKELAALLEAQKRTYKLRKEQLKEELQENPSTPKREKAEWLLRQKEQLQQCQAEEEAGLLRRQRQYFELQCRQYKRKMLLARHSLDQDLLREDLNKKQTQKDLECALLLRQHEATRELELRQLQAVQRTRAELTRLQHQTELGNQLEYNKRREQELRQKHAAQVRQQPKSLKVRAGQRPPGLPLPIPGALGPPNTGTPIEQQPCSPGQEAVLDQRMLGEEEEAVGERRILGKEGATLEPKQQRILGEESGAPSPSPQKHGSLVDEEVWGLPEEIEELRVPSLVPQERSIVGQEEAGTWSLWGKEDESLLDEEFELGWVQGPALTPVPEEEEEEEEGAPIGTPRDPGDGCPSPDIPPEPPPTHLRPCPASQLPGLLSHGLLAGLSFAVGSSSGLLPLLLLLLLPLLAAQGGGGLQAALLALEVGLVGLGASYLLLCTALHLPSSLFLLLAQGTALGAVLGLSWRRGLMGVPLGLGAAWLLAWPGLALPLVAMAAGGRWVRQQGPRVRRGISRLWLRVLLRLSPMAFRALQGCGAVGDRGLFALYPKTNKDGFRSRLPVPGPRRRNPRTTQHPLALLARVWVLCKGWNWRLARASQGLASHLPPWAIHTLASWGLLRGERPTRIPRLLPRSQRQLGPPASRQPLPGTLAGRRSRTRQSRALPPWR

For `COCCN[C@H]1CC[C@H](Nc2cc(-c3csc(NCC4(C#N)CCOCC4)n3)c(Cl)cn2)CC1`, the inhibition [1] was “inactive”, the Activity (HL-60) was “Dose-dependent effect” and the half-life [2] was 1.55 h. It also gave an AUC(0-t) [3] of 591 ng·h/mL, an Activity [4] of 0.9% and an Activity [5] of 92%. For the same compound, the Activity [6] was 100%, the Activity [7] was 88% and the Activity [8] was 100%. For the same compound, the Activity [9] was 78%, the Activity [10] was 98% and the Activity [11] was 94%. For the same compound, the Activity [12] was 94%, the Activity [13] was 97% and the Activity [14] was 98%. The Activity [15] was 75%, the Activity [16] was 100% and the Activity [17] was 100%. The Activity [18] was 60%, the activity at 1 µM [19] was 98% and the Ratio IC50 (Homo sapiens) was over 1000.

From ChEMBL document CHEMBL4261600 (Eur J Med Chem, 2018)
